{"source": "paper PMC10753860", "about": "(European journal of medicinal chemistry, 2023)", "key": {"[1]": {"test_system": "HBV replication in AML12HBV10 cells", "assay": "Antiviral dot blot hybridization assay of HBV DNA in AML12HBV10 cells", "assay_type": "cell-based, hepatitis B virus (mouse hepatocyte-derived cell line)"}, "[2]": {"test_system": "HBV replication in AML12HBV10 cells", "settings": "HBV AML12HBV10 cell line; cited from earlier work"}, "[3]": {"test_system": "HBV capsid assembly and pgRNA encapsidation in AML12HBV10 cells", "assay": "Mode of action study in AML12HBV10 cells", "assay_type": "cell-based, hepatitis B virus (mouse hepatocyte-derived cell line)", "settings": "2 days, ETV 1 μM; for amount of encapsidated pgRNA / viral DNA replication intermediates: Bay 41-4109 2 μM, DVR-23 5 μM; for amount of encapsidated pgRNA / viral DNA replication intermediates / amount of total viral RNA / amount of core protein: 17 or 18 1 or 5 μM; for amount of encapsidated pgRNA / amount of total viral RNA: Northern blot; for viral DNA replication intermediates: Southern blot; for amount of core protein: Western blot", "outline": "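Mouse hepatocyte-derived AML12HBV10 cells carry a tetracycline-inducible, envelope-deficient HBV genome. They were seeded in 24-well plates, kept with tet (negative control) or without it for 24 h, then DMSO- or compound-treated for 48 h. Read-outs: total RNA and encapsidated pgRNA by Northern blot (rRNA loading); Cp by Western blot with antibody to its C-terminal 14 residues (β-actin loading); capsids and core DNA by native agarose particle gel.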"}}}
{"smiles": "O=C(Nc1ccc(F)c(Cl)c1)N1CCN[C@H]2CCCC[C@H]21", "note": "(relative stereo) [Compound 34, Cis-N-(3-chloro-4-fluorophenyl)octahydroquinoxaline-1(2H)-carboxamide]", "values": [{"measurement": "anti-HBV activity (in words)", "setting": "[1]; AML12HBV10 cells", "result": "loss of activity"}]}
{"smiles": "O=C(Nc1ccc(F)c(Cl)c1)c1cccc2c1OCCO2", "note": "[38017 (8)]", "values": [{"measurement": "EC50 (in words)", "setting": "[2]", "result": "sub-micromolar"}]}
{"smiles": "COC(=O)C1=C(C)NC(c2ncc(F)cc2F)=N[C@H]1c1ccc(F)cc1Cl", "note": "[Bay 41-4109]", "values": [{"measurement": "amount of encapsidated pgRNA", "setting": "[3]", "result": "significantly reduced"}, {"measurement": "viral DNA replication intermediates", "setting": "[3]", "result": "viral DNA replication was inhibited"}]}
{"smiles": "O=C(Nc1ccc(F)c(Cl)c1)N1CCNc2ccccc21", "note": "[Compound 17, N-(3-chloro-4-fluorophenyl)-3,4-dihydroquinoxaline-1(2H)-carboxamide]", "values": [{"measurement": "amount of total viral RNA", "setting": "[3]", "result": "did not alter"}, {"measurement": "amount of core protein", "setting": "[3]", "result": "did not alter"}, {"measurement": "amount of encapsidated pgRNA", "setting": "[3]", "result": "drastically reduced"}, {"measurement": "viral DNA replication intermediates", "setting": "[3]", "result": "drastically reduced"}]}
{"smiles": "O=C(Nc1ccc(F)c(Cl)c1)N1CCN(C(=O)Nc2ccc(F)c(Cl)c2)c2ccccc21", "note": "[Compound 18, N^1,N^4-bis(3-chloro-4-fluorophenyl)-2,3-dihydroquinoxaline-1,4-dicarboxamide]", "values": [{"measurement": "amount of total viral RNA", "setting": "[3]", "result": "did not alter"}, {"measurement": "amount of core protein", "setting": "[3]", "result": "did not alter"}, {"measurement": "amount of encapsidated pgRNA", "setting": "[3]", "result": "drastically reduced"}, {"measurement": "viral DNA replication intermediates", "setting": "[3]", "result": "drastically reduced"}]}
{"smiles": "O=C(Nc1ccc(F)c(Cl)c1)C1CCNc2ccccc21", "note": "(stereo not drawn) [Compound 23, N-(3-chloro-4-fluorophenyl)-1,2,3,4-tetrahydroquinoline-4-carboxamide]", "values": [{"measurement": "anti-HBV activity (in words)", "setting": "[1]; AML12HBV10 cells", "result": "loss of activity"}]}
{"smiles": "O=S(=O)(Nc1ccc(F)c(Cl)c1)N1CCNc2ccccc21", "note": "[Compound 26, N-(3-chloro-4-fluorophenyl)-3,4-dihydroquinoxaline-1(2H)-sulfonamide]", "values": [{"measurement": "anti-HBV activity (in words)", "setting": "[1]; AML12HBV10 cells", "result": "loss of activity"}]}
{"smiles": "O=C(Nc1ccc(F)c(Cl)c1)N1CCCc2ccccc21", "note": "[Compound 27, N-(3-chloro-4-fluorophenyl)-3,4-dihydroquinoline-1(2H)-carboxamide]", "values": [{"measurement": "reduction of activity relative to 17", "setting": "[1]; AML12HBV10 cells, replacement of 4-N with CH2", "result": 3, "unit": "fold"}]}
{"smiles": "NC1CCN(C(=O)Nc2ccc(F)c(Cl)c2)c2ccccc21", "note": "(stereo not drawn) [Compound 28, 4-Amino-N-(3-chloro-4-fluorophenyl)-3,4-dihydroquinoline-1(2H)-carboxamide]", "values": [{"measurement": "anti-HBV activity (in words)", "setting": "[1]; AML12HBV10 cells", "result": "no activity was observed"}]}
{"smiles": "O=C1CN(C(=O)Nc2ccc(F)c(Cl)c2)c2ccccc2N1", "note": "[Compound 29, N-(3-chloro-4-fluorophenyl)-3-oxo-3,4-dihydroquinoxaline-1(2H)-carboxamide]", "values": [{"measurement": "anti-HBV activity (in words)", "setting": "[1]; AML12HBV10 cells", "result": "inactive"}]}
{"smiles": "O=C(Nc1ccc(F)c(Cl)c1)N1CCc2ccccc21", "note": "[Compound 30, N-(3-chloro-4-fluorophenyl)indoline-1-carboxamide]", "values": [{"measurement": "anti-HBV activity (in words)", "setting": "[1]; AML12HBV10 cells", "result": "maintained activity"}]}
{"smiles": "O=C(Nc1ccc(F)c(Cl)c1)N1CCCCc2ccccc21", "note": "[Compound 32, N-(3-chloro-4-fluorophenyl)-2,3,4,5-tetrahydro-1H-benzo[b]azepine-1-carboxamide]", "values": [{"measurement": "anti-HBV activity (in words)", "setting": "[1]; AML12HBV10 cells", "result": "diminished the activity"}]}
{"smiles": "O=C(Nc1ccc(F)c(C(F)F)c1)N1CCNc2ccccc21", "note": "[Compound 35, N-(3-(difluoromethyl)-4-fluorophenyl)-3,4-dihydroquinoxaline-1(2H)-carboxamide]", "values": [{"measurement": "anti-HBV activity (in words)", "setting": "[1]; AML12HBV10 cells", "result": "improved the potencies"}]}
{"smiles": "O=C(NCc1cccc(Cl)c1)N1CCNc2ccccc21", "note": "[Compound 44, N-(3-chlorobenzyl)-3,4-dihydroquinoxaline-1(2H)-carboxamide]", "values": [{"measurement": "anti-HBV activity (in words)", "setting": "[1]; AML12HBV10 cells", "result": "reduced the activity"}]}
{"smiles": "O=C(Cc1ccc(F)c(Cl)c1)N1CCNc2ccccc21", "note": "[Compound 45, 2-(3-chloro-4-fluorophenyl)-1-(3,4-dihydroquinoxalin-1(2H)-yl)ethanone]", "values": [{"measurement": "anti-HBV activity (in words)", "setting": "[1]; AML12HBV10 cells", "result": "loss of activity"}]}
{"smiles": "O=C(Nc1ccc(F)c(Cl)c1)N1c2ccccc2NCC1CN1CCOCC1", "note": "(stereo not drawn) [Compound 71, N-(3-chloro-4-fluorophenyl)-2-(morpholinomethyl)-3,4-dihydroquinoxaline-1(2H)-carboxamide]", "values": [{"measurement": "anti-HBV activity (in words)", "setting": "[1]; AML12HBV10 cells", "result": "reduced the activity significantly"}]}
{"smiles": "O=C(Nc1ccc(F)c(Cl)c1)N1c2ccccc2NCC1c1ccccc1", "note": "(stereo not drawn) [Compound 74, N-(3-chloro-4-fluorophenyl)-2-phenyl-3,4-dihydroquinoxaline-1(2H)-carboxamide]", "values": [{"measurement": "anti-HBV activity (in words)", "setting": "[1]; AML12HBV10 cells", "result": "sub-micromolar activity"}]}
{"smiles": "CC1(C)CCN(CC2CNc3ccccc3N2C(=O)Nc2ccc(F)c(Cl)c2)CC1", "note": "(stereo not drawn) [Compound 76, N-(3-chloro-4-fluorophenyl)-2-((4,4-dimethylpiperidin-1-yl)methyl)-3,4-dihydroquinoxaline-1(2H)-carboxamide]", "values": [{"measurement": "anti-HBV activity (in words)", "setting": "[1]; AML12HBV10 cells", "result": "loss of activity"}]}
{"smiles": "N#Cc1cc(NC(=O)N2c3ccccc3NCC2CN2CCC(F)(F)CC2)ccc1F", "note": "(stereo not drawn) [Compound 86, N-(3-cyano-4-fluorophenyl)-2-((4,4-difluoropiperidin-1-yl)methyl)-3,4-dihydroquinoxaline-1(2H)-carboxamide]", "values": [{"measurement": "EC50", "setting": "[1]; Hepatitis B virus, AML12HBV10, in Mus musculus", "result": "~100", "unit": "nM"}]}
{"smiles": "O=C(Nc1ccc(F)c(C(F)(F)F)c1)N1c2ccccc2NCC1CN1CCC(F)(F)CC1", "note": "(stereo not drawn) [Compound 87, 2-((4,4-difluoropiperidin-1-yl)methyl)-N-(4-fluoro-3-(trifluoromethyl)phenyl)-3,4-dihydroquinoxaline-1(2H)-carboxamide]", "values": [{"measurement": "anti-HBV activity (in words)", "setting": "[1]; AML12HBV10 cells", "result": "moderate sub-micromolar"}]}
{"smiles": "O=C(Nc1cccc(Cl)c1)N1c2ccccc2NCC1CN1CCC(F)(F)CC1", "note": "(stereo not drawn) [Compound 89, N-(3-chlorophenyl)-2-((4,4-difluoropiperidin-1-yl)methyl)-3,4-dihydroquinoxaline-1(2H)-carboxamide]", "values": [{"measurement": "anti-HBV activity (in words)", "setting": "[1]; AML12HBV10 cells", "result": "moderate sub-micromolar"}]}
{"smiles": "O=C(Nc1cc(F)c(F)c(F)c1)N1CCN(C(=O)Nc2ccc(F)c(Cl)c2)c2ccccc21", "note": "[Compound 95, N^1-(3-chloro-4-fluorophenyl)-N^4-(3,4,5-trifluorophenyl)-2,3-dihydroquinoxaline-1,4-dicarboxamide]", "values": [{"measurement": "anti-HBV activity (in words)", "setting": "[1]; AML12HBV10 cells", "result": "sub-micromolar activities"}]}
{"smiles": "O=C(Nc1ccc(F)c(Cl)c1)N1CCN(C(=O)Nc2cc(Cl)c(F)cc2F)c2ccccc21", "note": "[Compound 96, N^1-(5-chloro-2,4-difluorophenyl)-N^4-(3-chloro-4-fluorophenyl)-2,3-dihydroquinoxaline-1,4-dicarboxamide]", "values": [{"measurement": "anti-HBV activity (in words)", "setting": "[1]; AML12HBV10 cells", "result": "sub-micromolar activities"}]}
{"smiles": "O=C(Nc1ccc(F)c(Cl)c1)N1CC(CN2CCC(F)(F)C2)N(C(=O)Nc2ccc(F)c(Cl)c2)c2ccccc21", "note": "(stereo not drawn) [Compound 97, N^1,N4-bis(3-chloro-4-fluorophenyl)-2-((3,3-difluoropyrrolidin-1-yl)methyl)-2,3-dihydroquinoxaline-1,4-dicarboxamide]", "values": [{"measurement": "anti-HBV activity (in words)", "setting": "[1]; AML12HBV10 cells", "result": "did not help to improve the activity significantly"}]}
{"smiles": "O=C(Nc1ccc(F)c(Cl)c1)N1CC(CN2CCC(F)(F)CC2)N(C(=O)Nc2ccc(F)c(Cl)c2)c2ccccc21", "note": "(stereo not drawn) [Compound 98, N^1,N^4-bis(3-chloro-4-fluorophenyl)-2-((4,4-difluoropiperidin-1-yl)methyl)-2,3-dihydroquinoxaline-1,4-dicarboxamide]", "values": [{"measurement": "anti-HBV activity (in words)", "setting": "[1]; AML12HBV10 cells", "result": "did not help to improve the activity significantly"}]}
{"smiles": "CCC(C)NS(=O)(=O)c1ccc(F)c(C(=O)Nc2ccc(F)c(F)c2)c1", "note": "(stereo not drawn) [DVR-23]", "values": [{"measurement": "amount of encapsidated pgRNA", "setting": "[3]", "result": "significantly reduced"}, {"measurement": "viral DNA replication intermediates", "setting": "[3]", "result": "viral DNA replication was inhibited"}]}
{"smiles": "C=C1[C@H](CO)[C@@H](O)C[C@@H]1n1cnc2c(=O)[nH]c(N)nc21", "note": "[ETV, Entecavir]", "values": [{"measurement": "amount of total viral RNA", "setting": "[3]", "result": "did not alter"}, {"measurement": "amount of core protein", "setting": "[3]", "result": "did not alter"}, {"measurement": "amount of encapsidated pgRNA", "setting": "[3]", "result": "did not alter"}, {"measurement": "viral DNA replication intermediates", "setting": "[3]", "result": "drastically reduced"}, {"measurement": "amount of capsid-associated viral DNA", "setting": "[3]; particle gel assay", "result": "drastically reduced"}]}
